Measured values from publication PMC5481492 (Chemico-biological interactions, 2016).
Like-named read-outs stand apart in the source and are kept apart here.

Key:
[1] = biological target: T1, horse liver ADH1E S48T/F93A (Equus caballus, UniProt P00327, F94A/S49T); assay: Transient; type: biochemical; conditions: pH 8.0, 25 °C; 2 mM NAD+ (oxidation) or stoichiometric NADH (reduction)
Procedure, shortened: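 Stopped-flow (three-syringe, 2.5 ms dead time) at 25 °C in 33 mM sodium phosphate, 0.25 mM EDTA, pH 8.0. Enzyme at 6–15 μN (active sites) was mixed with 2 mM NAD⁺ and varied alcohol (oxidation), or with NADH equal to the enzyme concentration and varied carbonyl compound (reduction). A328 bursts (Δε 5500 M⁻¹cm⁻¹) were fitted as first-order; rate constants were analysed against substrate concentration.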

[2] = biological target: T2, horse liver ADH1E F93A (Equus caballus, UniProt P00327, F94A); assay: Transient; type: biochemical; conditions: for K m (transient reaction) / k max (transient oxidation): pH 8.0, 25 °C, 2 mM NAD+
[3] = biological target: T3, horse liver ADH1E (EqADH1E), wild-type (Equus caballus, UniProt P00327); conditions: value in parentheses; cited from earlier work
[4] = biological target: T4, horse liver ADH1E S48T (Equus caballus, UniProt P00327, S49T); assay: Steady-state kinetics, S48T enzyme; type: biochemical; conditions: for Michaelis constant for coenzyme (Ka NAD+, Kq NADH) / Ki / Turnover number (V1/Et ethanol oxidation, V2/Et acetaldehyde reduction): pH 8.0, 25 °C; for Michaelis constant for coenzyme (Ka NAD+, Kq NADH): both substrates varied; for Ki: read-out: Inhibition constant for coenzyme (Kia NAD+, Kiq NADH); for Ratio of V/Km for (R)- to (S)-enantiomers: enantioselectivity
[5] = biological target: horse liver ADH1E S48A (Equus caballus, UniProt P00327, S49A); assay: Steady-state kinetics, S48A enzyme; type: biochemical; conditions: pH 8.0, 25 °C; for Michaelis constant for coenzyme (Ka NAD+, Kq NADH): both substrates varied; for Ki: read-out: Inhibition constant for coenzyme (Kia NAD+, Kiq NADH)
[6] = biological target: T2, horse liver ADH1E F93A; assay: Steady-state kinetics, F93A enzyme; type: biochemical; conditions: for Michaelis constant for coenzyme (Ka NAD+, Kq NADH): both substrates varied; for Ki: read-out: Inhibition constant for coenzyme (Kia NAD+, Kiq NADH); for Ratio of V/Km for (R)- to (S)-enantiomers: enantioselectivity
[7] = biological target: T1, horse liver ADH1E S48T/F93A; assay: Steady-state kinetics, S48T/F93A enzyme; type: biochemical; conditions: for Michaelis constant for coenzyme (Ka NAD+, Kq NADH) / Ki / Turnover number (V1/Et ethanol oxidation, V2/Et acetaldehyde reduction): pH 8.0, 25 °C; for Michaelis constant for coenzyme (Ka NAD+, Kq NADH): both substrates varied; for Ki: read-out: Inhibition constant for coenzyme (Kia NAD+, Kiq NADH); for Increase of the R/S ratio (inversion of enantioselectivity) as compared to wild-type enzyme: S48T/F93A relative to wild-type; for Ratio of V/Km for (R)- to (S)-enantiomers: enantioselectivity
[8] = biological target: T3, horse liver ADH1E (EqADH1E), wild-type; conditions: pH 8.0, 25 °C; cited from earlier work
[9] = biological target: T3, horse liver ADH1E (EqADH1E), wild-type; assay: Steady-state kinetics, wild-type enzyme; type: biochemical; conditions: enantioselectivity
[10] = biological target: T3, horse liver ADH1E (EqADH1E), wild-type; conditions: pH 8.5, 25 °C, cited from earlier work
[11] = biological target: T1, horse liver ADH1E S48T/F93A; assay: Inhibition of ethanol oxidation, S48T/F93A enzyme; type: biochemical
[12] = biological target: T3, horse liver ADH1E (EqADH1E), wild-type; conditions: cited from earlier work
[13] = biological target: T4, horse liver ADH1E S48T; assay: Inhibition of ethanol oxidation, S48T enzyme; type: biochemical
[14] = biological target: T2, horse liver ADH1E F93A; assay: Inhibition of ethanol oxidation, F93A enzyme; type: biochemical
[15] = biological target: T2, horse liver ADH1E F93A; conditions: cited from earlier work; for Substrate deuterium isotope effect on k max: value in brackets
[16] = competitive against ethanol, pH 8.0, 25 °C

Sequence of horse liver ADH1E S48A (P00327 whole entry S49A): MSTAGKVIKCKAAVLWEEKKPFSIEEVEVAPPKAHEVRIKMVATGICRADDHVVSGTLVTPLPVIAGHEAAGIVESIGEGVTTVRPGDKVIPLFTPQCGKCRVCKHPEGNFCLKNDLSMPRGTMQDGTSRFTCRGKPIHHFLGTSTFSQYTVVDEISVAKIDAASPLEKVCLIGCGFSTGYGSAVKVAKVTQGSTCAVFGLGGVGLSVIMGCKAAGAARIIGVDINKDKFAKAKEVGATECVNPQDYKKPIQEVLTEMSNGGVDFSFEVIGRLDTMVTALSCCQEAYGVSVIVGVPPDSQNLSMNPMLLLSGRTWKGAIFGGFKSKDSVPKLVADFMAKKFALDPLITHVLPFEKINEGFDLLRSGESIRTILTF
T2 sequence (P00327 whole entry F94A): as the sequence (P00327 whole entry S49A) above, with A49S, F94A counted along it
T4 sequence (P00327 whole entry S49T): as the sequence (P00327 whole entry S49A) above, with A49T counted along it
T3 sequence (P00327 whole entry): as the sequence (P00327 whole entry S49A) above, with A49S counted along it
T1 sequence (P00327 whole entry S49T/F94A): as the sequence (P00327 whole entry S49A) above, with A49T, F94A counted along it

In the case of `CC[C@H](C)O` [(S)-2-Butanol, (S)-2-butanol], the “K m (transient reaction)” value [1] is reported as 4.9 mM, the “k max (transient oxidation or reduction)” value [1] is reported as 16 s⁻¹ and the “K m (transient reaction)” value [2] is reported as 1.3 mM. For the same compound, the “k max (transient oxidation)” value [2] was 29 s⁻¹ and the “k max (transient oxidation or reduction)” value [3] was 2.5 s⁻¹.

With `NC(=O)C1=CN([C@@H]2O[C@H](COP(=O)(O)OP(=O)(O)OC[C@H]3O[C@@H](n4cnc5c(N)ncnc54)[C@H](O)[C@@H]3O)[C@@H](O)[C@H]2O)C=CC1` [NADH] the “Michaelis constant for coenzyme (Ka NAD+, Kq NADH)” value (“Michaelis constant for coenzyme” for short) [4] was 6.3 µM, the Ki [4] was 0.57 µM and the “Michaelis constant for coenzyme” value [5] was 44 µM. The Ki [5] was 21 µM, the “Michaelis constant for coenzyme” value ([6]; pH 8.0, 25 °C) was 1.9 µM and the Ki ([6]; pH 8.0, 25 °C) was 0.036 µM. The “Michaelis constant for coenzyme” value [7] was 5.0 µM, the Ki [7] was 0.054 µM and the “Rate constant for binding of NADH” value ([2]; transient kinetics, stated in a paragraph on the F93A and S48T/F93A enzymes) was 1e+07 M⁻¹ s⁻¹. The “Michaelis constant for coenzyme” value [8] was 5.8 µM.

In the case of `CCCCCCC(C)O` (stereo not shown) [2-Octanol, 2-octanol], the “Ratio of V/Km for (R)- to (S)-enantiomers” value (from here on “Ratio of V/Km”) [9] is reported as 0.0034, the “Ratio of V/Km” value [4] is reported as 0.023 and the “Ratio of V/Km” value [6] is reported as 0.62. The “Increase of the R/S ratio (inversion of enantioselectivity) as compared to wild-type enzyme” value [7] was 590 fold and the “Ratio of V/Km” value [7] was 2.0.

With `CCC(C)=O` [2-Butanone, 2-butanone] the Km ([7]; ketone reduction, 0.1 mM NADH) was 12.7 ± 0.9 mM, the V2/Et ([7]; ketone reduction, 0.1 mM NADH) was 0.081 ± 0.002 s⁻¹ and the “K m (transient reaction)” value [1] was 29 mM. The “k max (transient oxidation or reduction)” value [1] was 0.14 s⁻¹, the “k max (transient oxidation or reduction)” value [3] was 0.12 s⁻¹ and the “Binding rate constant k−6” value ([10]; (pro-R)-2-butanone pathway) was 6.5 M⁻¹ s⁻¹. For the same compound, the “Dissociation rate constant k6” value ([10]; (pro-R)-2-butanone pathway) was 4.3 s⁻¹, the “Binding rate constant k−6” value ([10]; (pro-S)-2-butanone pathway) was 180 M⁻¹ s⁻¹ and the “Dissociation rate constant k6” value ([10]; (pro-S)-2-butanone pathway) was 2.5 s⁻¹.

With `CCC(C)O` (stereo not shown) [2-Butanol, 2-butanol] the “Ratio of V/Km” value [9] was 0.45, the “Ratio of V/Km” value [4] was 0.88 and the “Ratio of V/Km” value [6] was 1.1. For the same compound, the “Increase of the R/S ratio (inversion of enantioselectivity) as compared to wild-type enzyme” value [7] was 10 fold and the “Ratio of V/Km” value [7] was 4.3.

In the case of `OCC(F)(F)C(F)(F)C(F)(F)F` [heptafluorobutanol], the Ki [11, 16] is listed as 53 µM and the Ki [12] is listed as 5.3 µM.

In the case of `CC=O` [acetaldehyde], the “Turnover number (V1/Et ethanol oxidation, V2/Et acetaldehyde reduction)” value [4] is reported as 20 s⁻¹, the “Turnover number (V1/Et ethanol oxidation, V2/Et acetaldehyde reduction)” value [5] is reported as 0.29 s⁻¹ and the “Turnover number (V1/Et ethanol oxidation, V2/Et acetaldehyde reduction)” value ([6]; pH 8.0, 25 °C) is reported as 20 s⁻¹. The “Turnover number (V1/Et ethanol oxidation, V2/Et acetaldehyde reduction)” value [7] was 35 s⁻¹, the “K m (transient reaction)” value [1] was 150 mM and the “k max (transient oxidation or reduction)” value [1] was 58 s⁻¹. The “Turnover number (V1/Et ethanol oxidation, V2/Et acetaldehyde reduction)” value [8] was 47 s⁻¹, the “K m (transient reaction)” value [3] was 2.1 mM and the “k max (transient oxidation or reduction)” value [3] was 390 s⁻¹.

In the case of `OCC(F)(F)F` [trifluoroethanol, 2,2,2-trifluoroethanol], the Ki [13] is reported as 98 µM, the Ki [14] is reported as 53 µM and the Ki [11] is reported as 600 µM. For the same compound, the Type of inhibition [11] was “uncompetitive inhibitor against varied concentrations of NAD^+” and the Ki [12, 16] was 8.4 µM.

For `OCc1ccccc1` [Benzyl alcohol, benzyl alcohol], the “K m (transient reaction)” value [1] is given as 15 mM, the “k max (transient oxidation or reduction)” value [1] is given as 78 s⁻¹ and the “k max (transient oxidation or reduction)” value [15] is given as 3.3 s⁻¹. For the same compound, the “Substrate deuterium isotope effect on k max” value [15] was 4.0, the “K m (transient reaction)” value [3] was 0.03 mM and the “k max (transient oxidation or reduction)” value [3] was 24 s⁻¹.

For `CC[C@@H](C)O` [(R)-2-Butanol, (R)-2-butanol], the “K m (transient reaction)” value [1] was 26 mM, the “k max (transient oxidation or reduction)” value [1] was 130 s⁻¹ and the “K m (transient reaction)” value [2] was 1.2 mM. For the same compound, the “k max (transient oxidation)” value [2] was 44 s⁻¹ and the “k max (transient oxidation or reduction)” value [3] was 15 s⁻¹.

For `O=Cc1ccccc1` [Benzaldehyde, benzaldehyde], the “K m (transient reaction)” value [1] is given as 0.26 mM, the “k max (transient oxidation or reduction)” value [1] is given as 0.67 s⁻¹ and the “k max (transient oxidation or reduction)” value [15] is given as 2.2 s⁻¹. For the same compound, the “Substrate deuterium isotope effect on k max” value [15] was 3.4, the “K m (transient reaction)” value [3] was 0.49 mM and the “k max (transient oxidation or reduction)” value [3] was 320 s⁻¹.

With `NC(=O)c1ccc[n+]([C@@H]2O[C@H](COP(=O)([O-])OP(=O)(O)OC[C@H]3O[C@@H](n4cnc5c(N)ncnc54)[C@H](O)[C@@H]3O)[C@@H](O)[C@H]2O)c1` [NAD^+] the “Michaelis constant for coenzyme” value [4] was 11 µM, the Ki [4] was 15 µM and the “Michaelis constant for coenzyme” value [5] was 200 µM. The Ki [5] was 110 µM, the “Michaelis constant for coenzyme” value ([6]; pH 8.0, 25 °C) was 3.3 µM and the Ki ([6]; pH 8.0, 25 °C) was 44 µM. For the same compound, the “Michaelis constant for coenzyme” value [7] was 4.4 µM, the Ki [7] was 33 µM and the “Michaelis constant for coenzyme” value [8] was 3.9 µM.

For `CC(O)c1ccccc1` (stereo not shown) [sec-Phenethyl alcohol, sec-phenethyl alcohol], the “Ratio of V/Km” value [9] was 0.067, the “Ratio of V/Km” value [6] was 0.34 and the “Increase of the R/S ratio (inversion of enantioselectivity) as compared to wild-type enzyme” value [7] was 190 fold. For the same compound, the “Ratio of V/Km” value [7] was 13.

In the case of `OCc1c(F)c(F)c(F)c(F)c1F` [pentafluorobenzyl alcohol, 2,3,4,5,6-pentafluorobenzyl alcohol], the Ki [13] is reported as 740 µM, the Ki [14] is reported as 51 µM and the Ki [11] is reported as over 10000 µM. For the same compound, the Ki [12, 16] was 0.52 µM.

In the case of `c1cn[nH]c1` [Pyrazole, pyrazole], the Type of inhibition [11] is given as “competitive inhibitor against varied concentrations of ethanol”, the Ki [11, 16] is given as 8.1 µM and the Ki [12] is given as 0.2 µM.

In the case of `CCO` [ethanol], the “Turnover number (V1/Et ethanol oxidation, V2/Et acetaldehyde reduction)” value [4] is reported as 1.7 s⁻¹, the “Turnover number (V1/Et ethanol oxidation, V2/Et acetaldehyde reduction)” value [5] is reported as 0.01 s⁻¹ and the “Catalytic efficiency (V1/EtKb, V2/EtKp)” value ([6]; pH 8.0, 25 °C) is reported as 1.7 mM⁻¹ s⁻¹. For the same compound, the “Turnover number (V1/Et ethanol oxidation, V2/Et acetaldehyde reduction)” value ([6]; pH 8.0, 25 °C) was 0.35 s⁻¹, the “Turnover number (V1/Et ethanol oxidation, V2/Et acetaldehyde reduction)” value [7] was 0.29 s⁻¹ and the “K m (transient reaction)” value [1] was 38 mM. For the same compound, the “k max (transient oxidation or reduction)” value [1] was 72 s⁻¹, the “K m (transient reaction)” value [2] was 26 mM and the “k max (transient oxidation)” value [2] was 22 s⁻¹. For the same compound, the “Catalytic efficiency (V1/EtKb, V2/EtKp)” value [8] was 10 mM⁻¹ s⁻¹, the “Turnover number (V1/Et ethanol oxidation, V2/Et acetaldehyde reduction)” value [8] was 3.5 s⁻¹ and the “K m (transient reaction)” value [3] was 4.1 mM. The “k max (transient oxidation or reduction)” value [3] was 180 s⁻¹.
